{
  "source": "paper PMC10653054",
  "about": "(ACS Omega, 2023)",
  "data": [
    {"tested_on": "normal human dermal fibroblast (HDF) cells", "assay": "MTT cytotoxicity assay, normal HDF cells", "format": "cell-based", "settings": "48 h, read-out: In vitro antiproliferative effects (IC50) HDF", "method_in_brief": "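Cells came from the National Cell Bank of Iran and were grown in RPMI-1640 or DMEM with 10% FBS at 37 °C, 5% CO2 and 100% humidity. Test compounds in 0.1% DMSO (n = 3) were incubated 48 h, then MTT for 3 h, with formazan OD read at 570 nm. Controls were 0.1% DMSO (negative) and etoposide (positive). IC50 came from dose–response curves, mean ± SE of at least three independent experiments.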", "units": {"IC50": "µM"}, "values": [
      {"smiles": "COC(=O)c1c(-c2ccccc2F)c2n(c1C(=O)OC)CCn1cccc1-2", "note": "[5i, Dimethyl-1-(2-fluorophenyl)-5,6-dihydrodipyrrolo[1,2-a:2′,1′-c]pyrazine-2,3-dicarboxylate]", "IC50": "> 100"},
      {"smiles": "COC(=O)c1c(-c2cccc(Cl)c2)c2n(c1C(=O)OC)CCn1cccc1-2", "note": "[5k, Dimethyl-1-(3-chlorophenyl)-5,6-dihydrodipyrrolo[1,2-a:2′,1′-c]pyrazine-2,3-dicarboxylate]", "IC50": "> 100"},
      {"smiles": "O=c1[nH]nc(O)c2c(-c3ccc([N+](=O)[O-])cc3)c3n(c12)CCn1cccc1-3", "note": "[7n, 11-Hydroxy-12-(4-nitrophenyl)-5,6-dihydropyrrolo[2″,1″:3′,4′]pyrazino[1′,2′:1,5] pyrrolo[2,3-d]pyridazin-8(9H)-one]", "IC50": "> 100"},
      {"smiles": "COC(=O)c1c(-c2ccc(O)c(OC)c2)c2n(c1C(=O)OC)CCn1cccc1-2", "note": "[5q, Dimethyl-1-(4-hydroxy-3-methoxyphenyl)-5,6-dihydrodipyrrolo[1,2-a:2′,1′-c]pyrazine-2,3-dicarboxylate]", "IC50": "> 100"},
      {"smiles": "COC(=O)c1c(-c2ccc(Cl)cc2Cl)c2n(c1C(=O)OC)CCn1cccc1-2", "note": "[5r, Dimethyl-1-(2,4-dichlorophenyl)-5,6-dihydrodipyrrolo[1,2-a:2′,1′-c]pyrazine-2,3-dicarboxylate]", "IC50": "> 100"},
      {"smiles": "COc1cccc(-c2c3n(c4c(=O)[nH]nc(O)c24)CCn2cccc2-3)c1", "note": "[7f, 11-Hydroxy-12-(3-methoxyphenyl)-5,6-dihydropyrrolo[2″,1″:3′,4′]pyrazino[1′,2′:1,5] pyrrolo[2,3-d]pyridazin-8(9H)-one]", "IC50": "> 100"},
      {"smiles": "COc1cc(-c2c3n(c4c(=O)[nH]nc(O)c24)CCn2cccc2-3)cc(OC)c1OC", "note": "[7q, 11-Hydroxy-12-(3,4,5-trimethoxyphenyl)-5,6-dihydropyrrolo[2″,1″:3′,4′]pyrazino [1′,2′:1,5]pyrrolo[2,3-d]pyridazin-8(9H)-one]", "IC50": "> 100"},
      {"smiles": "O=c1[nH]nc(O)c2c(-c3cccc(Br)c3)c3n(c12)CCn1cccc1-3", "note": "[7k, 12-(3-Bromophenyl)-11-hydroxy-5,6-dihydropyrrolo[2″,1″:3′,4′]pyrazino[1′,2′:1,5]pyrrolo [2,3-d]pyridazin-8(9H)-one]", "IC50": "> 100"},
      {"smiles": "COC(=O)c1c(-c2ccc(OC)cc2)c2n(c1C(=O)OC)CCn1cccc1-2", "note": "[5h, Dimethyl-1-(4-methoxyphenyl)-5,6-dihydrodipyrrolo[1,2-a:2′,1′-c]pyrazine-2,3-dicarboxylate]", "IC50": "> 100"},
      {"smiles": "COC(=O)c1c(-c2ccc(Br)cc2)c2n(c1C(=O)OC)CCn1cccc1-2", "note": "[5n, Dimethyl-1-(4-bromophenyl)-5,6-dihydrodipyrrolo[1,2-a:2′,1′-c]pyrazine-2,3-dicarboxylate]", "IC50": "> 100"},
      {"smiles": "COC(=O)c1c(-c2ccc([N+](=O)[O-])cc2)c2n(c1C(=O)OC)CCn1cccc1-2", "note": "[5p, Dimethyl-1-(4-nitrophenyl)-5,6-dihydrodipyrrolo[1,2-a:2′,1′-c]pyrazine-2,3-dicarboxylate]", "IC50": "> 100"},
      {"smiles": "COC(=O)c1c(-c2cccc(C)c2)c2n(c1C(=O)OC)CCn1cccc1-2", "note": "[5e, Dimethyl-1-(3-tolyl)-5,6-dihydrodipyrrolo[1,2-a:2′,1′-c]pyrazine-2,3-dicarboxylate]", "IC50": "> 100"},
      {"smiles": "COC(=O)c1c(-c2ccc(C)cc2)c2n(c1C(=O)OC)CCn1cccc1-2", "note": "[5f, Dimethyl-1-(4-tolyl)-5,6-dihydrodipyrrolo[1,2-a:2′,1′-c]pyrazine-2,3-dicarboxylate]", "IC50": "> 100"},
      {"smiles": "COc1cc([C@@H]2c3cc4c(cc3[C@@H](O[C@@H]3O[C@@H]5CO[C@@H](C)O[C@H]5[C@H](O)[C@H]3O)[C@H]3COC(=O)[C@H]23)OCO4)cc(OC)c1O", "note": "[etoposide, reference compound]", "IC50": "> 100"},
      {"smiles": "COC(=O)c1c(-c2ccccc2O)c2n(c1C(=O)OC)CCn1cccc1-2", "note": "[5b, Dimethyl-1-(2-hydroxyphenyl)-5,6-dihydrodipyrrolo[1,2-a:2′,1′-c]pyrazine-2,3-dicarboxylate]", "IC50": "> 100"},
      {"smiles": "O=c1[nH]nc(O)c2c(-c3cccc(Cl)c3)c3n(c12)CCn1cccc1-3", "note": "[7i, 12-(3-Chlorophenyl)-11-hydroxy-5,6-dihydropyrrolo[2″,1″:3′,4′]pyrazino[1′,2′:1,5]pyrrolo [2,3-d]pyridazin-8(9H)-one]", "IC50": "> 100"},
      {"smiles": "COC(=O)c1c(-c2ccccc2C)c2n(c1C(=O)OC)CCn1cccc1-2", "note": "[5d, Dimethyl-1-(2-tolyl)-5,6-dihydrodipyrrolo[1,2-a:2′,1′-c]pyrazine-2,3-dicarboxylate]", "IC50": "> 100"},
      {"smiles": "O=c1[nH]nc(O)c2c(-c3ccc(Cl)cc3Cl)c3n(c12)CCn1cccc1-3", "note": "[7p, 12-(2,4-Dichlorophenyl)-11-hydroxy-5,6-dihydropyrrolo[2″,1″:3′,4′]pyrazino [1′,2′:1,5]pyrrolo[2,3-d]pyridazin-8(9H)-one]", "IC50": "> 100"},
      {"smiles": "COC(=O)c1c(-c2cccc(O)c2)c2n(c1C(=O)OC)CCn1cccc1-2", "note": "[5c, Dimethyl-1-(3-hydroxyphenyl)-5,6-dihydrodipyrrolo[1,2-a:2′,1′-c]pyrazine-2,3-dicarboxylate]", "IC50": "> 100"},
      {"smiles": "COC(=O)c1c(-c2ccc(F)cc2)c2n(c1C(=O)OC)CCn1cccc1-2", "note": "[5j, Dimethyl-1-(4-fluorophenyl)-5,6-dihydrodipyrrolo[1,2-a:2′,1′-c]pyrazine-2,3-dicarboxylate]", "IC50": "> 100"},
      {"smiles": "O=c1[nH]nc(O)c2c(-c3ccc(F)cc3)c3n(c12)CCn1cccc1-3", "note": "[7h, 12-(4-Fluorophenyl)-11-hydroxy-5,6-dihydropyrrolo[2″,1″:3′,4′]pyrazino[1′,2′:1,5] pyrrolo[2,3-d]pyridazin-8(9H)-one]", "IC50": "> 100"},
      {"smiles": "COC(=O)c1c(-c2ccccc2)c2n(c1C(=O)OC)CCn1cccc1-2", "note": "[5a, Dimethyl-1-phenyl-5,6-dihydrodipyrrolo[1,2-a:2′,1′-c]pyrazine-2,3-dicarboxylate]", "IC50": "> 100"},
      {"smiles": "COc1ccc(-c2c3n(c4c(=O)[nH]nc(O)c24)CCn2cccc2-3)cc1", "note": "[7g, 11-Hydroxy-12-(4-methoxyphenyl)-5,6-dihydropyrrolo[2″,1″:3′,4′]pyrazino[1′,2′:1,5] pyrrolo[2,3-d]pyridazin-8(9H)-one]", "IC50": "> 100"},
      {"smiles": "Cc1cccc(-c2c3n(c4c(=O)[nH]nc(O)c24)CCn2cccc2-3)c1", "note": "[7d, 11-Hydroxy-12-(m-tolyl)-5,6-dihydropyrrolo[2″,1″:3′,4′]pyrazino[1′,2′:1,5]pyrrolo[2,3-d] pyridazin-8(9H)-one]", "IC50": "> 100"},
      {"smiles": "COC(=O)c1c(-c2cccc(OC)c2)c2n(c1C(=O)OC)CCn1cccc1-2", "note": "[5g, Dimethyl-1-(3-methoxyphenyl)-5,6-dihydrodipyrrolo[1,2-a:2′,1′-c]pyrazine-2,3-dicarboxylate]", "IC50": "> 100"},
      {"smiles": "O=c1[nH]nc(O)c2c(-c3ccc(Cl)cc3)c3n(c12)CCn1cccc1-3", "note": "[7j, 12-(4-Chlorophenyl)-11-hydroxy-5,6-dihydropyrrolo[2″,1″:3′,4′]pyrazino[1′,2′:1,5] pyrrolo[2,3-d]pyridazin-8(9H)-one]", "IC50": "> 100"},
      {"smiles": "COC(=O)c1c(-c2cccc(Br)c2)c2n(c1C(=O)OC)CCn1cccc1-2", "note": "[5m, Dimethyl-1-(3-bromophenyl)-5,6-dihydrodipyrrolo[1,2-a:2′,1′-c]pyrazine-2,3-dicarboxylate]", "IC50": "> 100"},
      {"smiles": "COC(=O)c1c(-c2ccc(Cl)cc2)c2n(c1C(=O)OC)CCn1cccc1-2", "note": "[5l, Dimethyl-1-(4-chlorophenyl)-5,6-dihydrodipyrrolo[1,2-a:2′,1′-c]pyrazine-2,3-dicarboxylate]", "IC50": "> 100"},
      {"smiles": "COc1cc(-c2c3n(c4c(=O)[nH]nc(O)c24)CCn2cccc2-3)ccc1O", "note": "[7o, 11-Hydroxy-12-(4-hydroxy-3-methoxyphenyl)-5,6-dihydropyrrolo[2″,1″:3′,4′]pyrazino [1′,2′:1,5]pyrrolo[2,3-d]pyridazin-8(9H)-one]", "IC50": "> 100"},
      {"smiles": "O=c1[nH]nc(O)c2c(-c3cccc(O)c3)c3n(c12)CCn1cccc1-3", "note": "[7b, 11-Hydroxy-12-(3-hydroxyphenyl)-5,6-dihydropyrrolo[2″,1″:3′,4′]pyrazino[1′,2′:1,5] pyrrolo[2,3-d]pyridazin-8(9H)-one]", "IC50": "> 100"},
      {"smiles": "Cc1ccccc1-c1c2n(c3c(=O)[nH]nc(O)c13)CCn1cccc1-2", "note": "[7c, 11-Hydroxy-12-(o-tolyl)-5,6-dihydropyrrolo[2″,1″:3′,4′]pyrazino[1′,2′:1,5]pyrrolo[2,3-d] pyridazin-8(9H)-one]", "IC50": "> 100"},
      {"smiles": "COC(=O)c1c(-c2cc(OC)c(OC)c(OC)c2)c2n(c1C(=O)OC)CCn1cccc1-2", "note": "[5s, Dimethyl-1-(3,4,5-trimethoxyphenyl)-5,6-dihydrodipyrrolo[1,2-a:2′,1′-c]pyrazine-2,3-dicarboxylate]", "IC50": "> 100"},
      {"smiles": "O=c1[nH]nc(O)c2c(-c3ccccc3)c3n(c12)CCn1cccc1-3", "note": "[7a, 11-Hydroxy-12-phenyl-5,6-dihydropyrrolo[2″,1″:3′,4′]pyrazino[1′,2′:1,5]pyrrolo[2,3-d] pyridazin-8(9H)-one]", "IC50": "> 100"},
      {"smiles": "Cc1ccc(-c2c3n(c4c(=O)[nH]nc(O)c24)CCn2cccc2-3)cc1", "note": "[7e, 11-Hydroxy-12-(p-tolyl)-5,6-dihydropyrrolo[2″,1″:3′,4′]pyrazino[1′,2′:1,5]pyrrolo[2,3-d] pyridazin-8(9H)-one]", "IC50": "> 100"},
      {"smiles": "COC(=O)c1c(-c2cccc([N+](=O)[O-])c2)c2n(c1C(=O)OC)CCn1cccc1-2", "note": "[5o, Dimethyl-1-(3-nitrophenyl)-5,6-dihydrodipyrrolo[1,2-a:2′,1′-c]pyrazine-2,3-dicarboxylate]", "IC50": "> 100"},
      {"smiles": "O=c1[nH]nc(O)c2c(-c3ccc(Br)cc3)c3n(c12)CCn1cccc1-3", "note": "[7l, 12-(4-Bromophenyl)-11-hydroxy-5,6-dihydropyrrolo[2″,1″:3′,4′]pyrazino[1′,2′:1,5] pyrrolo[2,3-d]pyridazin-8(9H)-one]", "IC50": "> 100"}
    ]}
  ]
}
